According to ChEMBL document CHEMBL1165965, “Synthesis and structure-activity relationships of 1,2,3,4-tetrahydropyrido[2,3-b]pyrazines as potent and selective inhibitors of the anaplastic lymphoma kinase” (Bioorg Med Chem, 2010):

Tests used:
[1] = target: T1, Tyrosine-protein kinase TXK (Homo sapiens) (UniProt P42681); assay: Inhibition of TXK at 1 uM
T1 sequence (whole entry): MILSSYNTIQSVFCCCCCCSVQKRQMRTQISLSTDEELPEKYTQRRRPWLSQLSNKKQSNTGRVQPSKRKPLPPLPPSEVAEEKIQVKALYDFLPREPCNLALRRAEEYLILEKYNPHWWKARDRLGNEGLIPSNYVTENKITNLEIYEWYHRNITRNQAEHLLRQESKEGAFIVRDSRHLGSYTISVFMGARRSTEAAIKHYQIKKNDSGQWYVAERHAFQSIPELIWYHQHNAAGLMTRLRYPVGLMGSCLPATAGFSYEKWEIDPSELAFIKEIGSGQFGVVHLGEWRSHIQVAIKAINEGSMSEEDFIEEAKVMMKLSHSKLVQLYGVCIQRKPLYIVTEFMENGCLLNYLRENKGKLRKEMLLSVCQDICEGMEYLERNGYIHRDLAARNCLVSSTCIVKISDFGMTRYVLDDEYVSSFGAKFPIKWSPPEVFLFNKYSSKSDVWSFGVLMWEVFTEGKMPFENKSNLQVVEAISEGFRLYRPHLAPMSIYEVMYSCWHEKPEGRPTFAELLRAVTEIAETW

[2] = target: T2, 3-phosphoinositide-dependent protein kinase 1 (Homo sapiens) (UniProt O15530); assay: Inhibition of PDPK1 at 1 uM
T2 sequence (whole entry): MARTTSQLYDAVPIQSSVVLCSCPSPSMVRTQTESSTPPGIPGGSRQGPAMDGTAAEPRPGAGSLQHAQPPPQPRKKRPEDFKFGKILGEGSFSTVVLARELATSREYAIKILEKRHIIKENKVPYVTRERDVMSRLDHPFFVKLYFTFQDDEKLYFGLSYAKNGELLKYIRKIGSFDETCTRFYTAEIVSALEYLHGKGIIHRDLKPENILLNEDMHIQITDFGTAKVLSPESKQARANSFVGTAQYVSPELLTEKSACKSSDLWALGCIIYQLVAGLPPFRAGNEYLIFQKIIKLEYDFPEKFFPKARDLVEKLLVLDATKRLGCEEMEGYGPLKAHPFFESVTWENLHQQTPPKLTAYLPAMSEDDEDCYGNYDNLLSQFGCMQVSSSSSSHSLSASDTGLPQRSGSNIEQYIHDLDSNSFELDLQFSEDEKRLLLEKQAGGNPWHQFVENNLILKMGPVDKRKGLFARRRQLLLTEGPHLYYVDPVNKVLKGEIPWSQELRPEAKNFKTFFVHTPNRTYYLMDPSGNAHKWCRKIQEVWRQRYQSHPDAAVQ

[3] = target: Serine/threonine-protein kinase RIO2 (Homo sapiens) (UniProt Q9BVS4); assay: Inhibition of RIOK2 at 1 uM
[4] = target: Phosphatidylinositol 4-kinase beta (Homo sapiens) (UniProt Q9UBF8); assay: Inhibition of PIK4CB at 1 uM
[5] = target: Serine/threonine-protein kinase PAK 2 (Homo sapiens) (UniProt Q13177); assay: Inhibition of PAK2 at 1 uM
[6] = target: T3, Inhibitor of nuclear factor kappa-B kinase subunit epsilon (Homo sapiens) (UniProt Q14164); assay: Inhibition of IKK-epsilon at 1 uM
T3 sequence (whole entry): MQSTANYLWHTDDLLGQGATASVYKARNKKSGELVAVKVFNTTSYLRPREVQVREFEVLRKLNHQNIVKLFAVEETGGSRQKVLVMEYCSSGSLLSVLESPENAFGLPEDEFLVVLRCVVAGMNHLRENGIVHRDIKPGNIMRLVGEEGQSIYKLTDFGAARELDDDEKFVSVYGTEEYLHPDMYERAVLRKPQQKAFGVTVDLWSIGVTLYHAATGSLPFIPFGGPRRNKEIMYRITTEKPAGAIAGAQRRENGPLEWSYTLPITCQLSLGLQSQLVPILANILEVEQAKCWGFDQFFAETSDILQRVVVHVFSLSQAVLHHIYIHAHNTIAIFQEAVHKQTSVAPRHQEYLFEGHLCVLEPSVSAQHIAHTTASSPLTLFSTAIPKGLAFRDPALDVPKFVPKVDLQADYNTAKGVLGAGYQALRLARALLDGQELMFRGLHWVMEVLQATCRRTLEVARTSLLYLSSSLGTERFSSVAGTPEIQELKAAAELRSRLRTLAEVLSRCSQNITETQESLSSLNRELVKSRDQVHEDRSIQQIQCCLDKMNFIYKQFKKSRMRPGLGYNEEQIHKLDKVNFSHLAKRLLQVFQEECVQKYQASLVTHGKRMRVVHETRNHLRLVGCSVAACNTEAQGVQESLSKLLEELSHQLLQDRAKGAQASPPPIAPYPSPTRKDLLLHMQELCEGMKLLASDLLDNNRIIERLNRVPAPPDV

[7] = target: T4, Tyrosine-protein kinase receptor TYRO3 (Homo sapiens) (UniProt Q06418); assay: Inhibition of TYRO3 at 1 uM
T4 sequence (whole entry): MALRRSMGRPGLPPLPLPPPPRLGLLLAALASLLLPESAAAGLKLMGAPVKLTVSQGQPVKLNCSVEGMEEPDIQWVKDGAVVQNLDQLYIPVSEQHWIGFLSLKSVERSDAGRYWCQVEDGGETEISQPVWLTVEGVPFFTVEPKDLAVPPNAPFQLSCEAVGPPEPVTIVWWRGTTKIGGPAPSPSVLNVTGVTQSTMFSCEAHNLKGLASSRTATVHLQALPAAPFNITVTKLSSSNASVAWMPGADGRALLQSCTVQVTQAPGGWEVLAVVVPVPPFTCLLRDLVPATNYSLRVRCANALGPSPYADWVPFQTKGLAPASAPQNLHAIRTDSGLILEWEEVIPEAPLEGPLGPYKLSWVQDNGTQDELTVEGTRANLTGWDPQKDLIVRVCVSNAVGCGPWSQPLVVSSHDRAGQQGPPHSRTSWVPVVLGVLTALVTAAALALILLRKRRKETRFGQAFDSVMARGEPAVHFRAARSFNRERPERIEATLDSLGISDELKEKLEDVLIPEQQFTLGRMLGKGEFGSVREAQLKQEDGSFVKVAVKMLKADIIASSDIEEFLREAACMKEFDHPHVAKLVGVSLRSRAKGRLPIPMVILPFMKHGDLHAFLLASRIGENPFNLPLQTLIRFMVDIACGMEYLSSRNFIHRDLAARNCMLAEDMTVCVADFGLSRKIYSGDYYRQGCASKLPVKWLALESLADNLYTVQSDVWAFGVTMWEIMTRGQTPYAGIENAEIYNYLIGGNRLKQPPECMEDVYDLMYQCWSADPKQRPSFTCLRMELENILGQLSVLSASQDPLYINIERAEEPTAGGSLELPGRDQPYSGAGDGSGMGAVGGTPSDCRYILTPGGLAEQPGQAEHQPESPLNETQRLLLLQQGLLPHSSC

[8] = target: Mitogen-activated protein kinase 1 (Homo sapiens) (UniProt P28482); assay: Inhibition of ERK2 at 1 uM
Outline: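 Single-concentration screen using Ambit Bioscience KINOMEscan technology across a panel of 250–400 kinases. Per-kinase inhibition from this screen was summarized as S(90), the fraction of kinases inhibited by more than 90%.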

Chain of Phosphatidylinositol 4-kinase beta (Homo sapiens) (Q9UBF8 2-816 limits assumed): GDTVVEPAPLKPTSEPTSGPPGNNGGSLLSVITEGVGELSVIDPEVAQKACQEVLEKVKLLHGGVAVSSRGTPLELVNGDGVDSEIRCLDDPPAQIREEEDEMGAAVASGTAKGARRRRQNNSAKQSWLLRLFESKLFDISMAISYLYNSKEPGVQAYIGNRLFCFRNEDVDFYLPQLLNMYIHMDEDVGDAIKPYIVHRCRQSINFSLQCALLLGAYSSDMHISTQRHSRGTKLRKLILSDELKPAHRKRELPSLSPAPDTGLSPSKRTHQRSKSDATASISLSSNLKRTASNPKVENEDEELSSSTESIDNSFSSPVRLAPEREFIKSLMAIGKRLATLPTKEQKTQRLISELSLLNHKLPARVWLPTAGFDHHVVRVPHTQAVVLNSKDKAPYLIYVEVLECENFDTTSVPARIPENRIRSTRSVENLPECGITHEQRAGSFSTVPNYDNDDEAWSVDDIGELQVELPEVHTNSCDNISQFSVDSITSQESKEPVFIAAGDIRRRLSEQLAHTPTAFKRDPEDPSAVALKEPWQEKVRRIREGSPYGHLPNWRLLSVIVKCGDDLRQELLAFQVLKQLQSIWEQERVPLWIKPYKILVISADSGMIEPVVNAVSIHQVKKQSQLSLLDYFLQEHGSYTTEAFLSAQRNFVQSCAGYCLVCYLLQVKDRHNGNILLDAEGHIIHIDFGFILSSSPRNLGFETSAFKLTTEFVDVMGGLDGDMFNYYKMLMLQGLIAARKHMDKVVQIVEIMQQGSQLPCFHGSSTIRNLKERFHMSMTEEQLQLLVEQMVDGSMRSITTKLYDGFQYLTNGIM
Chain of Serine/threonine-protein kinase RIO2 (Homo sapiens) (Q9BVS4 whole entry, looked up): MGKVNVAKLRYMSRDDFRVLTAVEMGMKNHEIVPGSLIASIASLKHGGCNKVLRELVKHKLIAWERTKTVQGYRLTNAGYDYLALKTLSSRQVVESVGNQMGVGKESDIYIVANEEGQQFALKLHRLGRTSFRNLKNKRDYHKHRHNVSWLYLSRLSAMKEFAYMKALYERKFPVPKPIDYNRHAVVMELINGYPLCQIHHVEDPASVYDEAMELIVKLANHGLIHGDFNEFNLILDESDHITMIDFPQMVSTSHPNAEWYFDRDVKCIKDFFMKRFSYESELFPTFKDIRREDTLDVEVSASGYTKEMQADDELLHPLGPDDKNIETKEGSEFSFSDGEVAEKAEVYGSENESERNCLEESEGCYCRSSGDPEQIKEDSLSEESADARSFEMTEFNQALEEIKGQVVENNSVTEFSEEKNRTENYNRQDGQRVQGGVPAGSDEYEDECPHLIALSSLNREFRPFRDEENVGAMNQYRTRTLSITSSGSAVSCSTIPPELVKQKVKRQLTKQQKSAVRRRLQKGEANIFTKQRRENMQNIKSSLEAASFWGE
Chain of Mitogen-activated protein kinase 1 (Homo sapiens) (P28482 whole entry): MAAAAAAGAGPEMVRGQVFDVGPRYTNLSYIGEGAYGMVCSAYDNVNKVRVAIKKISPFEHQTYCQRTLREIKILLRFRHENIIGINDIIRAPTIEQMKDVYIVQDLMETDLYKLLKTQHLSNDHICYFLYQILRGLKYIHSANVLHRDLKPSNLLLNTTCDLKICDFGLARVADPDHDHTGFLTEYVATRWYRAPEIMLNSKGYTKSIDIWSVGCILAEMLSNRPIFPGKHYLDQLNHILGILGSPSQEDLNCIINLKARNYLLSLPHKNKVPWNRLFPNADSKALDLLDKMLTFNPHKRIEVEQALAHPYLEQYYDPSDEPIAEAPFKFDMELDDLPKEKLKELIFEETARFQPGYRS
Chain of Serine/threonine-protein kinase PAK 2 (Homo sapiens) (Q13177 whole entry): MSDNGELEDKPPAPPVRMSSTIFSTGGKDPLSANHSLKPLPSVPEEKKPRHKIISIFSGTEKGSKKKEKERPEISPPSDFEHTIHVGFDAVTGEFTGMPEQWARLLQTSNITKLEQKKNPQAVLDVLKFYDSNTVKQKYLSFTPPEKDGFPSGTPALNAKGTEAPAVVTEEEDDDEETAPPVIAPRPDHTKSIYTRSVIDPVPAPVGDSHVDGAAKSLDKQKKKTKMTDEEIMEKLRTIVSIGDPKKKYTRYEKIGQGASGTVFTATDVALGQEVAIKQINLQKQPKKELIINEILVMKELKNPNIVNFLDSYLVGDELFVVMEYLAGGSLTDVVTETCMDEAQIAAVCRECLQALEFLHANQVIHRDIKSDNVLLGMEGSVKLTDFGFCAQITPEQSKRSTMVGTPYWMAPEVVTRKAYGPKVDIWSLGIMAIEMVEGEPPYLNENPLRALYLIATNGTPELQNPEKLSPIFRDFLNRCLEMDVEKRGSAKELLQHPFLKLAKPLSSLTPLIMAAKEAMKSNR

Row | inhibition [1] [%] | inhibition [2] [%] | inhibition [3] [%] | inhibition [4] [%] | inhibition [5] [%] | inhibition [6] [%] | inhibition [7] [%] | inhibition [8] [%] | Compound
1 | < 50 | < 50 | < 50 | < 50 | < 50 | < 50 | < 50 | < 50 | CN1CCN(c2ccc(-c3cnc4c(c3)N(Cc3cc(Cl)ccc3Cl)CCN4)cn2)CC1
2 | < 50 | < 50 | < 50 | < 50 | < 50 | < 50 | < 50 | < 50 | CN1CCN(c2ccc(-c3cnc4c(c3)N(Cc3cc(Cl)ccc3C(F)(F)F)CCN4)cn2)CC1
3 | < 50 | < 50 | – | < 50 | < 50 | – | < 50 | < 50 | COC1CCN(C(=O)c2ccc(-c3cnc4c(c3)N(Cc3cc(Cl)ccc3C(F)(F)F)CCN4)cc2)CC1
4 | < 50 | < 50 | – | < 50 | < 50 | – | < 50 | < 50 | O=C(c1ccc(-c2cnc3c(c2)N(Cc2cc(Cl)ccc2C(F)(F)F)CCN3)cc1)N1CCCCC1
5 | < 50 | < 50 | < 50 | < 50 | < 50 | < 50 | < 50 | < 50 | FC(F)(F)c1ccc(Cl)cc1CN1CCNc2ncc(-c3ccnc(N4CCNCC4)c3)cc21
6 | < 50 | < 50 | < 50 | < 50 | < 50 | < 50 | < 50 | < 50 | CC(=O)N1CCN(c2cc(-c3cnc4c(c3)N(Cc3cc(Cl)ccc3C(F)(F)F)CCN4)ccn2)CC1
7 | < 50 | < 50 | – | < 50 | < 50 | – | < 50 | < 50 | O=C(O)c1ccc(-c2cnc3c(c2)N(Cc2cc(Cl)ccc2C(F)(F)F)CCN3)cc1
8 | < 50 | < 50 | – | < 50 | < 50 | – | < 50 | < 50 | O=C(c1ccc(-c2cnc3c(c2)N(Cc2cc(Cl)ccc2C(F)(F)F)CCN3)cc1)N1CCC(N2CCCC2)CC1
9 | < 50 | < 50 | < 50 | < 50 | < 50 | < 50 | < 50 | < 50 | CN1CCN(c2ccc(-c3cnc4c(c3)N(Cc3c(F)ccc(F)c3Cl)CCN4)cn2)CC1
10 | < 50 | < 50 | < 50 | < 50 | < 50 | < 50 | < 50 | < 50 | CN1CCN(c2ccc(-c3cnc4c(c3)N(Cc3cc(F)ccc3F)CCN4)cn2)CC1
